Data as given in ChEMBL document CHEMBL1129534, “Antitumor agents. 163. Three-dimensional quantitative structure-activity relationship study of 4'-O-demethylepipodophyllotoxin analogs using the modified CoMFA/q2-GRS approach” (J Med Chem, 1996).
“And” between values parts separate entries of the source, which are not always exact repeats. Equal entries are not always repeated.

Target: DNA topoisomerase II (Homo sapiens) (UniProt P11388+Q02880)
Experiment: Compound tested for ability to form a cellular covalent topoisomerase II-DNA complex.
Format: functional
Outline: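 Read-out is intracellular covalent topoisomerase II–DNA complex formation, scored as the percentage of cellular protein–DNA complex formed (PCPDCF). For CoMFA modelling the values were transformed to ln(PCPDCF + 1).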

| Protein-DNA complex formation | Compound |
| --- | --- |
| 116% | COc1cc([C@@H]2c3cc4c(cc3[C@@H](NC(=O)c3cccc(F)c3)[C@H]3COC(=O)[C@H]23)OCO4)cc(OC)c1O |
| 4% | CCOC(=O)c1ccccc1N[C@@H]1c2cc3c(cc2[C@@H](c2cc(OC)c(O)c(OC)c2)[C@H]2C(=O)OC[C@@H]21)OCO3 |
| 144% | COc1cc([C@@H]2c3cc4c(cc3[C@@H](NCc3ccccc3[N+](=O)[O-])[C@H]3COC(=O)[C@H]23)OCO4)cc(OC)c1O |
| 211% | COc1cc([C@@H]2c3cc4c(cc3[C@@H](Nc3ccc(O)cc3)[C@H]3COC(=O)[C@H]23)OCO4)cc(OC)c1O |
| 8% | COc1cc([C@@H]2c3cc4c(cc3[C@H](N)[C@H]3COC(=O)[C@H]23)OCO4)cc(OC)c1O |
| 129% | COC(=O)c1ccc(N[C@@H]2c3cc4c(cc3[C@@H](c3cc(OC)c(O)c(OC)c3)[C@H]3C(=O)OC[C@@H]32)OCO4)cc1O |
| 120% | COc1cc([C@@H]2c3cc4c(cc3[C@@H](NC(=O)c3ccc(N)cc3)[C@H]3COC(=O)[C@H]23)OCO4)cc(OC)c1O |
| 6.9% and 1.9% | COc1cc([C@@H]2c3cc4c(cc3[C@@H](Nc3ccc(C(=O)O)cc3)[C@H]3COC(=O)[C@H]23)OCO4)cc(OC)c1O |
| 10% | COc1cc([C@@H]2c3cc4c(cc3[C@@H](Sc3ccc(O)cc3)[C@H]3COC(=O)[C@H]23)OCO4)cc(OC)c1O |
| 148% | COc1cc([C@@H]2c3cc4c(cc3[C@@H](Nc3cccnc3)[C@H]3COC(=O)[C@H]23)OCO4)cc(OC)c1O |
| 84.1% | C=CCN[C@@H]1c2cc3c(cc2[C@@H](c2cc(OC)c(O)c(OC)c2)[C@H]2C(=O)OC[C@@H]21)OCO3 |
| 162% | COc1cc([C@@H]2c3cc4c(cc3[C@@H](N[C@@H](C)CO)[C@H]3COC(=O)[C@H]23)OCO4)cc(OC)c1O |
| 100% | COc1cc([C@@H]2c3cc4c(cc3[C@@H](OC(=O)c3cccc(N)c3)[C@H]3COC(=O)[C@H]23)OCO4)cc(OC)c1O |
| 89.2% | COc1cc([C@@H]2c3cc4c(cc3[C@@H](NCCCO)[C@H]3COC(=O)[C@H]23)OCO4)cc(OC)c1O |
| 94% | COc1cc([C@@H]2c3cc4c(cc3[C@@H](OC(=O)c3ccccc3)[C@H]3COC(=O)[C@H]23)OCO4)cc(OC)c1O |
| 140% | COc1cc([C@@H]2c3cc4c(cc3[C@@H](Nc3cccc(N)c3)[C@H]3COC(=O)[C@H]23)OCO4)cc(OC)c1O |
| 207% | CCOC(=O)c1ccc(N[C@@H]2c3cc4c(cc3[C@@H](c3cc(OC)c(O)c(OC)c3)[C@H]3C(=O)OC[C@@H]32)OCO4)cc1 |
| 235% | COc1cc([C@@H]2c3cc4c(cc3[C@@H](Nc3cccc(CO)c3)[C@H]3COC(=O)[C@H]23)OCO4)cc(OC)c1O |
| 230% | COc1cc([C@@H]2c3cc4c(cc3[C@@H](Nc3cccc([N+](=O)[O-])c3)[C@H]3COC(=O)[C@H]23)OCO4)cc(OC)c1O |
| 211% | COc1cc([C@@H]2c3cc4c(cc3[C@@H](Nc3ccc(C#N)cc3)[C@H]3COC(=O)[C@H]23)OCO4)cc(OC)c1O |
| 279% | COc1cc([C@@H]2c3cc4c(cc3[C@@H](Nc3ccc5c(c3)OCCO5)[C@H]3COC(=O)[C@H]23)OCO4)cc(OC)c1O |
| 249% | COC(=O)c1cccc(N[C@@H]2c3cc4c(cc3[C@@H](c3cc(OC)c(O)c(OC)c3)[C@H]3C(=O)OC[C@@H]32)OCO4)c1 |
| 183% and 203% | COc1cc([C@@H]2c3cc4c(cc3[C@@H](NCCN(C)C)[C@H]3COC(=O)[C@H]23)OCO4)cc(OC)c1O |
| 151% | COc1cc([C@@H]2c3cc4c(cc3[C@@H](Nc3ccccc3O)[C@H]3COC(=O)[C@H]23)OCO4)cc(OC)c1O |
| 159% | COc1cc([C@@H]2c3cc4c(cc3[C@@H](NCc3cccc(Cl)c3)[C@H]3COC(=O)[C@H]23)OCO4)cc(OC)c1O |
| 111% | COCCN[C@@H]1c2cc3c(cc2[C@@H](c2cc(OC)c(O)c(OC)c2)[C@H]2C(=O)OC[C@@H]21)OCO3 |

More lines, now with the values behind:

| Compound | Protein-DNA complex formation |
| --- | --- |
| COc1cc([C@@H]2c3cc4c(cc3[C@@H](NCCO)[C@H]3COC(=O)[C@H]23)OCO4)cc(OC)c1O | 121% |
| COc1cc([C@@H]2c3cc4c(cc3[C@@H](NCCCN(C)C)[C@H]3COC(=O)[C@H]23)OCO4)cc(OC)c1O | 186% and 179% |
| COc1cc([C@@H]2c3cc4c(cc3[C@@H](Nc3cc(OC)c(OC)c(OC)c3)[C@H]3COC(=O)[C@H]23)OCO4)cc(OC)c1O | 47% |
| COc1cc([C@@H]2c3cc4c(cc3[C@@H](NC(=O)c3ccc(F)cc3)[C@H]3COC(=O)[C@H]23)OCO4)cc(OC)c1O | 117% |
| COc1cc([C@@H]2c3cc4c(cc3[C@@H](NCc3ccccc3N)[C@H]3COC(=O)[C@H]23)OCO4)cc(OC)c1O | 184% |
| COc1cc([C@@H]2c3cc4c(cc3[C@@H](O)[C@H]3COC(=O)[C@H]23)OCO4)cc(OC)c1O | 42.2% |
| COc1cc([C@@H]2c3cc4c(cc3[C@@H](NCCN3CCCCC3)[C@H]3COC(=O)[C@H]23)OCO4)cc(OC)c1O | 183% and 190% |
| COc1cc([C@@H]2c3cc4c(cc3[C@@H](NC(=O)c3ccc(C(C)=O)cc3)[C@H]3COC(=O)[C@H]23)OCO4)cc(OC)c1O | 124% |
| COc1cc([C@@H]2c3cc4c(cc3[C@@H](NC(=O)c3ccc(OC(C)=O)cc3)[C@H]3COC(=O)[C@H]23)OCO4)cc(OC)c1O | 137% |
| COc1cc([C@@H]2c3cc4c(cc3[C@@H](Nc3ccccc3Cl)[C@H]3COC(=O)[C@H]23)OCO4)cc(OC)c1O | 32% |
| COc1cc([C@@H]2c3cc4c(cc3[C@@H](Nc3cccc(Br)c3)[C@H]3COC(=O)[C@H]23)OCO4)cc(OC)c1O | 62% |
| COc1cc([C@@H]2c3cc4c(cc3[C@@H](Oc3ccc(F)cc3)[C@H]3COC(=O)[C@H]23)OCO4)cc(OC)c1O | 57% |
| COc1cc([C@@H]2c3cc4c(cc3[C@@H](O[C@@H]3O[C@@H]5CO[C@@H](C)O[C@H]5[C@H](O)[C@H]3O)[C@H]3COC(=O)[C@H]23)OCO4)cc(OC)c1O | 100% |
| COc1cc([C@@H]2c3cc4c(cc3[C@@H](Nc3ccc(N)cc3)[C@H]3COC(=O)[C@H]23)OCO4)cc(OC)c1O | 330% |
| COc1cc([C@@H]2c3cc4c(cc3[C@@H](NCc3cccc(F)c3)[C@H]3COC(=O)[C@H]23)OCO4)cc(OC)c1O | 216% |
| COc1cc(CN[C@@H]2c3cc4c(cc3[C@@H](c3cc(OC)c(O)c(OC)c3)[C@H]3C(=O)OC[C@@H]32)OCO4)cc(OC)c1 | 144% |
| COc1cc([C@@H]2c3cc4c(cc3[C@@H](Nc3ccccc3)[C@H]3COC(=O)[C@H]23)OCO4)cc(OC)c1O | 243% |
| COc1cc([C@@H]2c3cc4c(cc3[C@@H](Nc3ccc(N5CCOCC5)cc3)[C@H]3COC(=O)[C@H]23)OCO4)cc(OC)c1O | 140% |
| COc1cc([C@@H]2c3cc4c(cc3[C@@H](NCc3cccc(C#N)c3)[C@H]3COC(=O)[C@H]23)OCO4)cc(OC)c1O | 225% |
| COc1cc([C@@H]2c3cc4c(cc3[C@@H](NCc3ccccc3F)[C@H]3COC(=O)[C@H]23)OCO4)cc(OC)c1O | 126% |
| COc1cc([C@@H]2c3cc4c(cc3[C@@H](NCc3ccccc3)[C@H]3COC(=O)[C@H]23)OCO4)cc(OC)c1O | 181% |
